Source: ChEMBL document CHEMBL1142626, “Insecticidal and mutagenic evaluation of two annonaceous acetogenins” (J Nat Prod, 2000)

How the values were obtained:
[1] = system: Spodoptera littoralis; experiment: Antifeedant effect against Spodoptera littoralis L6 larvae assessed as relative growth rate at 10 ug, po after 72 hrs; type: functional
Summary of the method: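 Preweighed, newly emerged S. littoralis L6 larvae (20 per experiment) were orally cannulated with 10 µg in 2 µL DMSO; controls got solvent alone. Relative consumption and growth rates were calculated at 72 h on a dry-weight basis. Log-transformed weights were analysed by ANOVA with LSD tests.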

[2] = system: Salmonella typhimurium; experiment: Mutagenic activity in Salmonella Typhimurium TA102 assessed as number of revertants at 50 ug/plate in presence of Wistar rat S9 liver homogenate; type: toxicity, organism-based, Liver S9 fraction; settings: salmonella enterica subsp. enterica serovar typhimurium
Summary of the method: (§1)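 Salmonella/microsome plate test, with or without S9 from livers of male Wistar rats (~200 g). Strain markers and spontaneous revertant counts were routinely verified. Revertants are reported as mean ± standard error of triplicate plates. Strain-specific positive controls were used, with 2-aminoanthracene for all strains when S9 was present.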

[3] = system: Salmonella typhimurium; experiment: Mutagenic activity in Salmonella Typhimurium TA98 assessed as number of revertants at 10 ug/plate in presence of Wistar rat S9 liver homogenate; type: toxicity, organism-based, Liver S9 fraction; settings: salmonella enterica subsp. enterica serovar typhimurium; summary of the method: as §1
[4] = system: Salmonella typhimurium; experiment: Bactericidal activity against Salmonella Typhimurium TA100 assessed as viability after 24 hrs in absence of Wistar rat S9 liver homogenate; type: functional, organism-based; settings: Salmonella enterica subsp. enterica serovar Typhimurium
Summary of the method: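 Viability assay: test solution or DMSO was mixed with diluted overnight culture and phosphate buffer (no S9) in top agar with histidine/biotin. The mixture was spread on nutrient agar and incubated 24 h at 37 °C. Colonies were counted to give viable bacteria per mL; positive and negative controls included; triplicate.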

[5] = system: Salmonella typhimurium; experiment: Mutagenic activity in Salmonella Typhimurium TA102 assessed as number of revertants at 0.1 ug/plate in absence of Wistar rat S9 liver homogenate; type: toxicity, organism-based; settings: salmonella enterica subsp. enterica serovar typhimurium; summary of the method: as §1
[6] = system: Salmonella typhimurium; experiment: Mutagenic activity in Salmonella Typhimurium TA100 assessed as number of revertants at 1 ug/plate in absence of Wistar rat S9 liver homogenate; type: toxicity, organism-based; settings: salmonella enterica subsp. enterica serovar typhimurium; summary of the method: as §1
[7] = system: Salmonella typhimurium; experiment: Mutagenic activity in Salmonella Typhimurium TA100 assessed as number of revertants at 50 ug/plate in absence of Wistar rat S9 liver homogenate; type: toxicity, organism-based; settings: salmonella enterica subsp. enterica serovar typhimurium; summary of the method: as §1
[8] = system: Salmonella typhimurium; experiment: Mutagenic activity in Salmonella Typhimurium TA102 assessed as number of revertants at 0.01 ug/plate in presence of Wistar rat S9 liver homogenate; type: toxicity, organism-based, Liver S9 fraction; settings: salmonella enterica subsp. enterica serovar typhimurium; summary of the method: as §1
[9] = system: Salmonella typhimurium; experiment: Mutagenic activity in Salmonella Typhimurium TA98 assessed as number of revertants at 20 ug/plate in presence of Wistar rat S9 liver homogenate; type: toxicity, organism-based, Liver S9 fraction; settings: salmonella enterica subsp. enterica serovar typhimurium
Summary of the method: (§2)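 Salmonella/microsome plate test (Ames) in strain TA98, with genetic markers and spontaneous revertant counts verified routinely. Run with and without S9 mix, the S9 being liver postmitochondrial supernatant from male Wistar rats of about 200 g. Doses ran from 0.01 to 100 µg/plate. Revertants are the mean of triplicate plates with standard error. Positive controls were 0.5 µg 4-nitroquinoline-N-oxide without S9 and 15 µg 2-aminoanthracene with S9.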

[10] = system: Leptinotarsa decemlineata; experiment: Antifeedant effect against Leptinotarsa decemlineata assessed as feeding reduction; type: functional, organism-based
Summary of the method: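 Choice test on leaf disks using adult L. decemlineata or newly emerged fifth-instar S. littoralis larvae. Five to 10 plates per treatment, three insects each. Uneaten leaf-disk area was measured by scanner. %FR = [1 − (treatment/control consumption)] × 100 per arena. Where FR exceeded 50%, EC50 was taken from linear regression of %FR on log dose.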

[11] = system: Salmonella typhimurium; experiment: Mutagenic activity in Salmonella Typhimurium TA100 assessed as number of revertants at 0.01 ug/plate in absence of Wistar rat S9 liver homogenate; type: toxicity, organism-based; settings: salmonella enterica subsp. enterica serovar typhimurium; summary of the method: as §1
[12] = system: Salmonella typhimurium; experiment: Mutagenic activity in Salmonella Typhimurium TA102 assessed as number of revertants at 1 ug/plate in absence of Wistar rat S9 liver homogenate; type: toxicity, organism-based; settings: salmonella enterica subsp. enterica serovar typhimurium; summary of the method: as §1
[13] = system: Salmonella typhimurium; experiment: Mutagenic activity in Salmonella Typhimurium TA98 assessed as number of revertants at 0.01 ug/plate in absence of Wistar rat S9 liver homogenate; type: toxicity, organism-based; settings: salmonella enterica subsp. enterica serovar typhimurium; summary of the method: as §1
[14] = system: Salmonella typhimurium; experiment: Mutagenic activity in Salmonella Typhimurium TA102 assessed as number of revertants at 10 ug/plate in absence of Wistar rat S9 liver homogenate; type: toxicity, organism-based; settings: salmonella enterica subsp. enterica serovar typhimurium; summary of the method: as §1
[15] = system: Leptinotarsa decemlineata; experiment: Insecticidal activity against Leptinotarsa decemlineata assessed as mortality at 5 ug by hemolymph injection after 72 hrs; type: functional
Summary of the method: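 Adult L. decemlineata (20 beetles) were injected with 5 µg in DMSO through the metepimeron suture of the thorax. Beetles were kept on potato leaves. Symptoms and mortality were recorded up to 3 days, analysed by contingency tables and Abbott-corrected.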

[16] = system: Salmonella typhimurium; experiment: Mutagenic activity in Salmonella Typhimurium TA98 assessed as number of revertants at 20 ug/plate in absence of Wistar rat S9 liver homogenate; type: toxicity, organism-based; settings: salmonella enterica subsp. enterica serovar typhimurium; summary of the method: as §2
[17] = system: Salmonella typhimurium; experiment: Mutagenic activity in Salmonella Typhimurium TA100 assessed as number of revertants at 1 ug/plate in presence of Wistar rat S9 liver homogenate; type: toxicity, organism-based, Liver S9 fraction; settings: salmonella enterica subsp. enterica serovar typhimurium; summary of the method: as §1
[18] = system: Salmonella typhimurium; experiment: Mutagenic activity in Salmonella Typhimurium TA98 assessed as number of revertants at 1 ug/plate in presence of Wistar rat S9 liver homogenate; type: toxicity, organism-based, Liver S9 fraction; settings: salmonella enterica subsp. enterica serovar typhimurium; summary of the method: as §1
[19] = system: Salmonella typhimurium; experiment: Mutagenic activity in Salmonella Typhimurium TA100 assessed as number of revertants at 0.1 ug/plate in presence of Wistar rat S9 liver homogenate; type: toxicity, organism-based, Liver S9 fraction; settings: salmonella enterica subsp. enterica serovar typhimurium; summary of the method: as §1
[20] = system: Salmonella typhimurium; experiment: Mutagenic activity in Salmonella Typhimurium TA102 assessed as number of revertants at 0.01 ug/plate in absence of Wistar rat S9 liver homogenate; type: toxicity, organism-based; settings: salmonella enterica subsp. enterica serovar typhimurium; summary of the method: as §1
[21] = system: Salmonella typhimurium; experiment: Mutagenic activity in Salmonella Typhimurium TA98 assessed as number of revertants at 100 ug/plate in absence of Wistar rat S9 liver homogenate; type: toxicity, organism-based; settings: salmonella enterica subsp. enterica serovar typhimurium; summary of the method: as §2
[22] = system: Salmonella typhimurium; experiment: Mutagenic activity in Salmonella Typhimurium TA100 assessed as number of revertants at 0.1 ug/plate in absence of Wistar rat S9 liver homogenate; type: toxicity, organism-based; settings: salmonella enterica subsp. enterica serovar typhimurium; summary of the method: as §1
[23] = system: Salmonella typhimurium; experiment: Mutagenic activity in Salmonella Typhimurium TA100 assessed as number of revertants at 20 ug/plate in presence of Wistar rat S9 liver homogenate; type: toxicity, organism-based, Liver S9 fraction; settings: salmonella enterica subsp. enterica serovar typhimurium; summary of the method: as §1
[24] = system: Salmonella typhimurium; experiment: Mutagenic activity in Salmonella Typhimurium TA98 assessed as number of revertants at 0.1 ug/plate in presence of Wistar rat S9 liver homogenate; type: toxicity, organism-based, Liver S9 fraction; settings: salmonella enterica subsp. enterica serovar typhimurium; summary of the method: as §1
[25] = system: Myzus persicae; experiment: Antifeedant effect against Myzus persicae assessed as inhibition index at 100 ug/cm2 relative to control; type: functional; design: scale not given: the % may be the effect or the level left
Summary of the method: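 Choice settling test on apterous adult M. persicae: 20 boxes of 10 aphids per treatment. Settling inhibition %SI = [1 − (%aphids on treated/%aphids on control surface)] × 100.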

CCCCCCCCCCCC[C@@H](O)[C@H]1CC[C@H]([C@H](O)CCCC[C@H](O)CCCCC[C@@H](O)CC2=CC(C)OC2=O)O1 (stereo not given in full) [ANNONACIN]
Activity [1]: 3.44 mg
Activity [2]: 430
Activity [3]: 19
Activity [4]: Non-toxic
Activity [5]: 296
Activity [6]: 125
Activity [7]: 85
Activity [8]: 443
Activity [9]: 26
EC50 [10]: 10 microg/cm2
Activity [11]: 150
Activity [12]: 277
Activity [13]: 33
Activity [14]: 221
Activity [15]: 29.68%
Activity [16]: 36
Activity [17]: 140
Activity [18]: 27
Activity [19]: 139
Activity [20]: 328
Activity [21]: 14
Activity [22]: 142
Activity [23]: 139
Activity [24]: 21
Activity [25]: <40%
